One data set addresses Trypsin (Homo sapiens) (UniProt P07477+P07478+P35030). As to the kind of experiment: Inhibition of trypsin (unknown origin) using Boc-Val-Pro-Arg-AMC as substrate at 25 uM preincubated with protein for 15 mins followed by substrate addition by continuous fluorimetric assay relative to control.
The target of data set [1] is Prothrombin (Homo sapiens) (UniProt P00734). As to the kind of experiment: Inhibition of thrombin (unknown origin) using Boc-Val-Pro-Arg-AMC as substrate at 25 uM preincubated with protein for 15 mins followed by substrate addition measured for 10 mins by continuous fluorimetric assay relative to control.
For data set [2], the system named is West Nile virus. Nature of the data set: Inhibition of West Nile virus NS2B-NS3 protease using 2-Abz-Gly-Leu-Lys-Arg-Gly-Gly-[…]-Tyr-NH2 as substrate at 50 uM preincubated with protein for 15 mins followed by substrate addition measured for 15 mins by FRET assay. An outline of the steps: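 Linked WNV NS2B-NS3 protease (150 nM) was preincubated 15 min with inhibitor (50 μM final) in 50 mM Tris-HCl pH 9, 10% ethylene glycol, 0.0016% Brij 58. […] Percent inhibition was taken from the slope relative to the no-inhibitor control, in triplicate.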

Data set [3] in a line: Inhibition of West Nile virus NS2B-NS3 protease using 2-Abz-Gly-Leu-Lys-Arg-Gly-Gly-[…]-Tyr-NH2 as substrate preincubated with protein for 15 mins followed by substrate addition measured for 15 mins by FRET assay. The method in brief:
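WNV NS2B-NS3 linked construct at 75 nM (40 nM in one case) in pH 9 Tris buffer, preincubated 15 min with eight inhibitor concentrations (ranges 0–1 up to 0–50 μM). Substrate was 50 μM, with FRET readout over 15 min. IC50 was fitted from triplicates.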

A short description of data set [4]: Inhibition of Dengue virus serotype-2 NS2B-NS3 protease using 2-Abz-Nle-Lys-Arg-Arg-Ser-(3-NO2)-Tyr-NH2 as substrate preincubated with protein for 15 mins followed by substrate addition measured for 15 mins by FRET assay. Further details: species or system dengue virus type 2. An outline of the steps:
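DENV-2 NS2B-NS3 linked construct at 30 nM (15 nM in some cases), same pH 9 Tris buffer, 15 min preincubation and FRET read-out. Eight inhibitor concentrations spanned 0–1, 0–2, 0–6 or 0–50 μM, with substrate at 50 μM. IC50 was fitted from triplicates.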

Data set [5] relates to dengue virus type 2. Nature of the data set: Antiviral activity against Dengue virus serotype-2 infected in African green monkey Vero cells after 7 days by virus yield reduction assay. It counts as functional, organism-based.
The test system of data set [6] is West Nile virus. As to the kind of experiment: Antiviral activity against West Nile virus infected in human HuH7 cells after 3 days by virus yield reduction assay. It counts as functional, organism-based. The conditions noted are these: Huh-7, 72 h.
Data set [7] in a line: Cytotoxicity against human HuH7 cells infected with Dengue virus serotype-2 assessed as cell viability after 48 hrs by Cell-Titer-Glo luminescent viability assay. It counts as cell-based, Huh-7. The method in brief: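 Huh-7 cells (10^4/well) were seeded in DMEM + 10% FBS overnight, then infected with WT DENV-2 (MOI 1) in the presence of compound, triplicate per concentration. After 48 h at 37 °C, medium was replaced with fresh DMEM and viability was read by CellTiter-Glo luminescence. CC50 was determined.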

The nature of data set [8]: Cytotoxicity against human HuH7 cells infected with West Nile virus assessed as cell viability after 48 hrs by Cell-Titer-Glo luminescent viability assay. The data set is classed as cell-based, Huh-7. The method in brief:
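Huh-7 cells (10^4/well, DMEM + 10% FBS, overnight) were infected with WT WNV (MOI 0.1) alongside compound, each concentration in triplicate. After 48 h at 37 °C, fresh DMEM was added and viability was measured by CellTiter-Glo luminescence. CC50 was determined.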

A short description of data set [9]: Retention time of compound by RP-HPLC analysis. The data set is classed as physicochemical.
The nature of data set [10]: Selectivity index, ratio of CC50 for African green monkey Vero cells to EC50 for Dengue virus serotype-2 infected in African green monkey Vero cells. The conditions noted are these: read-out: Ratio CC50/EC50. It counts as toxicity, cell-based.
Data set [11] concerns dengue virus type 2. Nature of the data set: Inhibition of Dengue virus serotype-2 NS2B-NS3 protease using 2-Abz-Nle-Lys-Arg-Arg-Ser-(3-NO2)-Tyr-NH2 as substrate preincubated with protein for 15 mins followed by substrate addition measured for 15 mins by FRET assay relative to Bz-Lys-Arg-Phg-NH2.
For data set [12], the system named is West Nile virus. Nature of the data set: Inhibition of West Nile virus NS2B-NS3 protease using 2-Abz-Gly-Leu-Lys-Arg-GlyGly-[…]-Tyr-NH2 as substrate preincubated with protein for 15 mins followed by substrate addition measured for 15 mins by FRET assay relative to Bz-Lys-Arg-Phg-NH2.
Data set [13] concerns dengue virus type 2. As to the kind of experiment: Inhibition of Dengue virus serotype-2 NS2B-NS3 protease using 2-Abz-Nle-Lys-Arg-Arg-Ser-(3-NO2)-Tyr-NH2 as substrate at 50 uM preincubated with protein for 15 mins followed by substrate addition measured for 15 mins by FRET assay.
Data set [14] concerns West Nile virus. Nature of the data set: Inhibition of West Nile virus NS2B-NS3 protease at 0 to 48 uM incubated for 1 hr by tryptophan quenching assay.
In data set [15] the test system is dengue virus type 2. As to the kind of experiment: Inhibition of Dengue virus serotype-2 NS2B-NS3 protease at 0 to 48 uM incubated for 1 hr by tryptophan quenching assay.
The subject of data set [16] is dengue virus type 2. As to the kind of experiment: Competitive inhibition of Dengue virus serotype-2 NS2B-NS3 protease in presence of aprotinin by fluorescence displacement assay based Cheng-Prusoff plot.
Data set [17] has as its system West Nile virus. Nature of the data set: Competitive inhibition of West Nile virus NS2B-NS3 protease in presence of aprotinin by fluorescence displacement assay based Cheng-Prusoff plot.
A short description of data set [18]: Half life in Sprague-Dawley rat liver microsomes incubated for 30 mins by UV-HPLC method. It counts as ADME. The method in brief:
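Pooled male rat liver microsomes (0.2 mg/mL protein) with NADPH (10 mM) in DPBS were preincubated 15 min at 37 °C. Compound (100 μM) was added and incubated at 37 °C; aliquots were taken at 0, 2, 5, 10, 20 and 30 min. Samples were quenched with equal-volume acetonitrile, chilled and centrifuged, and parent remaining was quantified by RP-HPLC UV against reference peak areas. Testosterone served as positive control.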
For orientation: Liver microsomes are vesicles of endoplasmic reticulum, rich in cytochrome P450 enzymes.

The source made the active and inactive calls. No cut-off for these calls is given here.

Results on three compounds are retold here after ChEMBL document CHEMBL3739314, “Discovery of Nanomolar Dengue and West Nile Virus Protease Inhibitors Containing a 4-Benzyloxyphenylglycine Residue” (J Med Chem, 2015).

The term inhibition denotes the relative decrease from the control value, in per cent. Usually IC50 stands for the concentration needed to halve the response being measured. For orientation: EC50 means the concentration at which the effect is half-maximal. By CC50 is commonly meant the concentration giving 50% cytotoxicity. The term Ki denotes the dissociation constant of the complex between target and ligand, obtained from inhibition or displacement. In general, half-life refers to the time in which the quantity being followed falls by half.

For `N=C(N)NCCC[C@H](NC(=O)c1cccs1)C(=O)N[C@@H](CCCCN)C(=O)N[C@@H](C(N)=O)c1ccc(OCc2ccc(Cl)c(Cl)c2)cc1`, the inhibition entry (on Trypsin (Homo sapiens); in data set [1]) was “inactive” in each case. Further, the inhibition with West Nile virus [2] came out at 98%. For the same compound, the 50% inhibitory concentration (IC50) in data set [3] and in [4] was 79 nM each time. Also, the EC50 in the data set with dengue virus type 2 [5] was determined as 4060 nM; in the data set with West Nile virus [6] it was 23300 nM. Also, the CC50 at 48 h in data set [7] and in data set [8] was over 100000 nM each time. In data set [9], this compound displayed a Retention_time of 3.22 min. The selectivity ratio in data set [10] was over 25.
With `N=C(N)NCCC[C@H](NC(=O)c1ccccc1)C(=O)N[C@@H](CCCCN)C(=O)N[C@@H](C(N)=O)c1ccc(OCc2ccccc2)cc1`, at Trypsin (Homo sapiens), the inhibition entry was “inactive”. Further, the fold change (FC) in the data set with dengue virus type 2 [11] amounted to 9; in the data set on West Nile virus [12] it was 80. Also, the inhibition is under 30% in data set [1], 101% in the data set with West Nile virus [2] and 100% in the data set on dengue virus type 2 [13]. Moreover, the results for the IC50 in data set [3] and in data set [4] were 728 nM and 367 nM, respectively. Also, the Ki came out at 536 nM in [3] and 307 nM in data set [4]. The compound also gave an EC50 with dengue virus type 2 [5] of 7940 nM. In addition, the CC50 at 48 h in data set [7] was over 100000 nM. In data set [9], this compound registered a Retention_time of 2.83 min.
As for `N=C(N)NCCC[C@H](NC(=O)c1nccs1)C(=O)N[C@@H](CCCCN)C(=O)N[C@@H](C(N)=O)c1ccc(OCc2ccc(C(F)(F)F)cc2)cc1`, the inhibition entry in the data set on West Nile virus [14], with dengue virus type 2 [15], in the data set with dengue virus type 2 [16] and with West Nile virus [17] was “Active” throughout. The inhibition result (on Trypsin (Homo sapiens); in data set [1]) was “inactive” each time. Further, in the data set on West Nile virus [2], the inhibition is 100%. For the same compound, the half-inhibitory concentration (IC50) turned out to be 50 nM in [3] and 18 nM in [4]. Besides, the inhibition constant (Ki) in data set [3] is 39 nM; in data set [4], 12 nM. Also, the half-maximal effective concentration (EC50) was 20400 nM in the data set on dengue virus type 2 [5] and 23400 nM in the data set on West Nile virus [6]. Besides, the CC50 at 48 h in data set [7] and in data set [8] was over 100000 nM throughout. For the same compound, in data set [9], the Retention_time is 3.11 min. In addition, the half-life in data set [18] was 45 min.
